In ChEMBL document CHEMBL1149749, “Antibacterial activity of totarol and its potentiation” (1992):
Converted amounts (≈) assume the structure as drawn. One block for each compound: values may come before it. The source made the active and inactive calls. The rule behind the calls is not given here.

Columns and labels:
[1] = system: Bacillus subtilis; assay: Antibacterial activity against Bacillus subtilis ATCC 9372 up to 400 ug/ml after 2 days by twofold serial dilution method; format: functional, organism-based
In short: (§1)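 Twofold serial broth dilution in each organism's own medium, DMF held at 1% in all tubes. The highest concentration was 400 µg/ml unless otherwise specified. MIC was taken as the lowest concentration with no visible growth, and determinations were done in duplicate.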

[2] = system: Corynebacterium ammoniagenes; assay: Antibacterial activity against Brevibacterium ammoniagenes ATCC 6872 up to 400 ug/ml after 2 days by twofold serial dilution method; format: functional, organism-based; in short: as §1
[3] = system: Staphylococcus aureus; assay: Antibacterial activity against penicillin-susceptible Staphylococcus aureus ATCC 12598 up to 400 ug/ml after 2 days by twofold serial dilution method; format: functional, organism-based; in short: as §1
[4] = system: Staphylococcus aureus; assay: Antibacterial activity against penicillin-resistant Staphylococcus aureus ATCC 29247 up to 400 ug/ml after 2 days by twofold serial dilution method; format: functional, organism-based
In short: (§2)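 Twofold serial broth dilution, highest concentration 400 µg/ml. Samples were delivered in DMF, kept at 1% in the medium throughout. MIC was the lowest concentration with no visible growth, determined in duplicate.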

[5] = system: Streptococcus mutans; assay: Antibacterial activity against Streptococcus mutans ATCC 25175 up to 400 ug/ml after 2 days by twofold serial dilution method; format: functional, organism-based; in short: as §1
[6] = system: Cutibacterium acnes; assay: Antibacterial activity against Propionibacterium acnes ATCC 11827 up to 400 ug/ml after 2 days by twofold serial dilution method; format: functional, organism-based; in short: as §1
[7] = system: Pseudomonas aeruginosa; assay: Antibacterial activity against Pseudomonas aeruginosa ATCC 10145 up to 400 ug/ml after 2 days by twofold serial dilution method; format: functional, organism-based; in short: as §1
[8] = system: Klebsiella aerogenes; assay: Antibacterial activity against Enterobacter aerogenes ATCC 13048 up to 400 ug/ml after 2 days by twofold serial dilution method; format: functional, organism-based; in short: as §1
[9] = system: Escherichia coli; assay: Antibacterial activity against Escherichia coli ATCC 13048 up to 400 ug/ml after 2 days by twofold serial dilution method; format: functional, organism-based; in short: as §1
[10] = system: Saccharomyces cerevisiae; assay: Antifungal activity against Saccharomyces cerevisiae ATCC 7754 up to 400 ug/ml after 2 days by twofold serial dilution method; format: functional, organism-based; in short: as §1
[11] = system: Candida albicans; assay: Antifungal activity against Candida albicans ATCC 18804 up to 400 ug/ml after 2 days by twofold serial dilution method; format: functional, organism-based; in short: as §1
[12] = system: Penicillium chrysogenum; assay: Antifungal activity against Penicillium chrysogenum ATCC 10106 up to 400 ug/ml after 2 days by twofold serial dilution method; format: functional, organism-based; in short: as §1
[13] = system: Malassezia; assay: Antifungal activity against Pityrosporum ovale ATCC 14521 up to 400 ug/ml after 2 days by twofold serial dilution method; format: functional, organism-based; in short: as §1
[14] = system: Bacillus subtilis; assay: Antibacterial activity against Bacillus subtilis ATCC 9372 after 2 days by twofold serial dilution method; format: functional; settings: ATCC 9372, 48 h; in short: as §1
[15] = system: Corynebacterium ammoniagenes; assay: Antibacterial activity against Brevibacterium ammoniagenes ATCC 6872 after 2 days by twofold serial dilution method; format: functional; settings: ATCC 6872, 48 h; in short: as §1
[16] = system: Staphylococcus aureus; assay: Antibacterial activity against penicillin-susceptible Staphylococcus aureus ATCC 12598 after 2 days by twofold serial dilution method; format: functional; settings: ATCC 12598, 48 h; in short: as §1
[17] = system: Streptococcus mutans; assay: Antibacterial activity against Streptococcus mutans ATCC 25175 after 2 days by twofold serial dilution method; format: functional; settings: ATCC 25175, 48 h; in short: as §1
[18] = system: Cutibacterium acnes; assay: Antibacterial activity against Propionibacterium acnes ATCC 11827 after 2 days by twofold serial dilution method; format: functional; settings: ATCC 11827, 48 h; in short: as §1
[19] = system: Staphylococcus aureus; assay: Antibacterial activity against penicillin-resistant Staphylococcus aureus ATCC 29247 after 2 days by twofold serial dilution method; format: functional; settings: ATCC 29247, 48 h; in short: as §2

SMILES: CC(C)c1c(O)ccc2c1CC[C@H]1[C@@](C)(C(=O)O)CCC[C@]21C
- Activity [1]: inactive
- Activity [2]: inactive
- Activity [3]: inactive
- Activity [4]: inactive
- Activity [5]: inactive
- Activity [6]: inactive
- Activity [7]: inactive
- Activity [8]: inactive
- Activity [9]: inactive
- Activity [10]: inactive
- Activity [11]: inactive
- Activity [12]: inactive
- Activity [13]: inactive

SMILES: CC(C)c1c(O)ccc2c1CC[C@H]1[C@@](C)(CO)CCC[C@]21C
- Activity [1]: inactive
- Activity [2]: inactive
- Activity [3]: inactive
- Activity [4]: inactive
- Activity [5]: inactive
- Activity [6]: inactive
- Activity [7]: inactive
- Activity [8]: inactive
- Activity [9]: inactive
- Activity [10]: inactive
- Activity [11]: inactive
- Activity [12]: inactive
- Activity [13]: inactive

- MIC [14]: 25 µg/mL (≈ 82.7 µM)
- MIC [15]: 100 µg/mL (≈ 331 µM)
- MIC [16]: 50 µg/mL (≈ 165 µM)
- MIC [17]: 200 µg/mL (≈ 661 µM)
- MIC [18]: 25 µg/mL (≈ 82.7 µM)
SMILES: CC(C)c1c(O)ccc2c1CC[C@H]1C(C)(C)[C@@H](O)CC[C@]21C [TOTARADIOL]
- Activity [7]: inactive
- Activity [8]: inactive
- Activity [9]: inactive
- Activity [10]: inactive
- Activity [11]: inactive
- Activity [12]: inactive
- Activity [13]: inactive

SMILES: CC(C)c1c(O)ccc2c1CC[C@H]1[C@@](C)(C=O)CCC[C@]21C
- Activity [1]: inactive
- Activity [2]: inactive
- Activity [3]: inactive
- Activity [4]: inactive
- Activity [5]: inactive
- Activity [6]: inactive
- Activity [7]: inactive
- Activity [8]: inactive
- Activity [9]: inactive
- Activity [10]: inactive
- Activity [11]: inactive
- Activity [12]: inactive
- Activity [13]: inactive

SMILES: CC1(C)S[C@@H]2[C@H](NC(=O)Cc3ccccc3)C(=O)N2[C@H]1C(=O)O [PENICILLIN G]
- MIC [14]: 50 µg/mL (≈ 150 µM)
- MIC [15]: 0.39 µg/mL (≈ 1.17 µM)
- MIC [16]: 0.049 µg/mL (≈ 0.147 µM)
- MIC [19]: > 800 µg/mL
- MIC [17]: 0.049 µg/mL (≈ 0.147 µM)
- MIC [18]: 0.012 µg/mL (≈ 0.0359 µM)

SMILES: CC(C)c1c(O)ccc2c1CC[C@H]1C(C)(C)CCC[C@]21C [TOTAROL]
- MBC [14]: 1.56 µg/mL (≈ 5.45 µM)
- MIC [14]: 1.56 µg/mL (≈ 5.45 µM)
- MBC [15]: 6.25 µg/mL (≈ 21.8 µM)
- MIC [15]: 0.78 µg/mL (≈ 2.72 µM)
- MBC [16]: 1.56 µg/mL (≈ 5.45 µM)
- MIC [16]: 1.56 µg/mL (≈ 5.45 µM)
- MIC [19]: 0.78 µg/mL (≈ 2.72 µM)
- MBC [17]: 0.78 µg/mL (≈ 2.72 µM)
- MIC [17]: 0.78 µg/mL (≈ 2.72 µM)
- MBC [18]: 0.78 µg/mL (≈ 2.72 µM)
- MIC [18]: 0.39 µg/mL (≈ 1.36 µM)
- Activity [7]: inactive
- Activity [8]: inactive
- Activity [9]: inactive
- Activity [10]: inactive
- Activity [11]: inactive
- Activity [12]: inactive
- Activity [13]: inactive
